The test system of data set [1] is Influenza A virus. Briefly: Antiviral activity against Influenza A virus (A/goose/Guangdong/SH7/2013(H5N1)) infected in CEF cells assessed as reduction in virus-induced cytopathic effect incubated for 48 hrs by CCK-8 assay. Type of data set: functional, organism-based. (Protection from cytopathic effect is a common read-out in antiviral testing.)
Data set [2] in a line: Cytotoxicity against chicken CEF cells assessed as reduction in cell viability incubated for 48 hrs by CCK8 assay. Type of data set: cell-based, Gallus gallus. The method, boiled down:
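Mock-infected chicken embryo fibroblasts received 2-fold serial dilutions of compound in DMEM with 1% FBS for 48 h at 37°C under 5% CO₂. Viability was read by CCK-8 (90 min, A450).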

The nature of data set [3]: Inhibition of influenza B virus (B/PHUKET/3073/2013)) Neuraminidase in using 4-MUNANA as substrate preincubated for 10 mins followed by substrate addition and measured after 40 mins by fluorescence based assay. The procedure, abridged:
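Influenza B/PHUKET/3073/2013 NA, in MES buffer at pH 6.5 with CaCl₂, was preincubated with inhibitor for 10 min at 37°C. MUNANA substrate was added for 40 min at 37°C, and the reaction was stopped with 0.2 M glycine-NaOH at pH 10.2. Fluorescence was read at ex 365 / em 455 nm minus substrate blanks. IC50 was taken from % inhibition curves, mean ± SD of three experiments.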

Data set [4] concerns Influenza A virus. The experiment in a line: Antiviral activity against Influenza A virus (A/Chicken/Hebei/LZF/2014(H5N2)) infected in CEF cells assessed as reduction in virus-induced cytopathic effect incubated for 48 hrs by CCK-8 assay. Type of data set: functional, organism-based.
The target in data set [5] is Neuraminidase (Influenza A virus (A/Memphis/1/1971(H3N2)), UniProt P03471). Briefly: Inhibition of influenza A virus (A/Chicken/Hebei/LZF/2014(H5N2)) Neuraminidase N2 in using 4-MUNANA as substrate preincubated for 10 mins followed by substrate addition and measured after 40 mins by fluorescence based assay.

As a reminder, the EC50 is the midpoint of the concentration-response curve. As a reminder, the CC50 is the concentration that lowers cell viability or growth by half. Broadly, the IC50 is the concentration that gives 50% inhibition. High values mean a need for much substance, low ones inhibition by little substance.

Neuraminidase (Influenza A virus (A/Memphis/1/1971(H3N2)), UniProt P03471), sequence (P03471 whole entry): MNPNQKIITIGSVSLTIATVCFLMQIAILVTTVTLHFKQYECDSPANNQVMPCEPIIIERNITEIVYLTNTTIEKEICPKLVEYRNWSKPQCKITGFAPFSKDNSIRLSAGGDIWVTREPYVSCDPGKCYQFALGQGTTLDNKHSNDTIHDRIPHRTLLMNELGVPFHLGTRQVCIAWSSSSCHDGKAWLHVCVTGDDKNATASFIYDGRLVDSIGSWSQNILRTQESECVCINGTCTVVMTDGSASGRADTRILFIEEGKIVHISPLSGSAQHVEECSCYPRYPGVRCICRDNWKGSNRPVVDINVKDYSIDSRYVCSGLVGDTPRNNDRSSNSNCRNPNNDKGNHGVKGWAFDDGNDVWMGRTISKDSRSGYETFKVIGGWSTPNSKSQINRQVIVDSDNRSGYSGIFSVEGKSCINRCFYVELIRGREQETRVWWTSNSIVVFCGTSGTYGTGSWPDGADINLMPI

For the compound `CCC(CC)O[C@@H]1C=C(C(=O)N[C@@H](C(=O)O)C(C)C)C[C@H](NCc2ccc(SC)cc2)[C@H]1NC(C)=O`, the EC50 in the data set on Influenza A virus [1] is > 100 µM; in the data set with Influenza A virus [4], 26.6 µM. Further, in data set [2], the CC50 at 48 h was > 200 µM. In data set [3], the IC50 was > 100 µM.

Consider `CCC(CC)O[C@@H]1C=C(C(=O)NCc2ccc(C(=O)O)cc2)C[C@H](NCc2ccc(N3CCCC3)cc2)[C@H]1NC(C)=O`, for which the midpoint of inhibition in data set [5], the IC50, lay at 4.7 µM.

Take `CCC(CC)O[C@@H]1C=C(C(=O)O)C[C@H](NCc2ccc(SC)cc2)[C@H]1NC(C)=O`: the EC50 with Influenza A virus [1] stood at 0.66 µM; in the data set on Influenza A virus [4], 0.48 µM. Besides, the CC50 at 48 h in data set [2] was > 200 µM. Besides, the IC50 in data set [3] stood at 7.97 µM; in data set [5], 8.34 µM.

Consider `CCC(CC)O[C@@H]1C=C(C(=O)NCc2ccc(F)cc2)C[C@H](NCc2ccc(N3CCCC3)cc2)[C@H]1NC(C)=O`, for which the IC50 in data set [5] amounted to 48.4 µM.

As for `CCC(CC)O[C@@H]1C=C(C(=O)NCc2ccc(Cl)cc2)C[C@H](NCc2ccc(N3CCCC3)cc2)[C@H]1NC(C)=O`, the EC50 in the data set on Influenza A virus [1] and in the data set with Influenza A virus [4] was > 100 µM throughout. Besides, the CC50 at 48 h in data set [2] is 77.1 µM. The compound further registered an IC50 in data set [5] of 0.94 µM.

For `CCC(CC)O[C@@H]1C=C(C(=O)N[C@@H](C(=O)O)C(C)C)C[C@H](NCc2ccc(Sc3ccccc3)cc2)[C@H]1NC(C)=O`, the IC50 in data set [3] and in data set [5] was > 100 µM each time.

For `CCC(CC)O[C@@H]1C=C(C(=O)NCc2ccc(C(=O)O)cc2)C[C@H](NCc2ccc(Sc3ccccc3)cc2)[C@H]1NC(C)=O`, the IC50 in data set [5] is > 100 µM.

Take `CCC(CC)O[C@@H]1C=C(C(=O)NCc2ccc(Cl)cc2)C[C@H](NCc2ccc(SC)cc2)[C@H]1NC(C)=O`: in data set [3], the IC50 was > 100 µM.

In data set [5], `CCC(CC)O[C@@H]1C=C(C(=O)NCc2ccc(C(=O)O)cc2)C[C@H](NCc2ccc(N(CC)CC)cc2)[C@H]1NC(C)=O` had an IC50 of 13.3 µM.

In the case of `CCC(CC)O[C@@H]1C=C(C(=O)N[C@@H](C(=O)O)C(C)C)C[C@H](NCc2ccc(N3CCCC3)cc2)[C@H]1NC(C)=O`, in data set [5], the IC50 was determined as 2.41 µM.

For the compound `CCC(CC)O[C@@H]1C=C(C(=O)O)C[C@H](N)[C@H]1NC(C)=O` [OSELTAMIVIR CARBOXYLATE], the EC50 is 0.82 µM in the data set with Influenza A virus [1] and 0.17 µM in the data set with Influenza A virus [4]. In addition, the 50% cytotoxic concentration (CC50) at 48 h in data set [2] was > 200 µM. For the same compound, the half-maximal inhibitory concentration (IC50) in data set [3] amounted to 0.037 µM.

Source of the values: ChEMBL document CHEMBL4364245 (Eur J Med Chem, 2019).
